# High-throughput results from PubChem BioAssay.
# MBD2 DNA inh = inhibitors of MBD2 binding to methylated DNA, primary screen, biochemical, TR-FRET, DNA-binding domain, human; AID 686964, 2013; Methyl-CpG-binding domain protein 2 (Homo sapiens), Q9UBB5; MBD2 binding to methylated oligonucleotide; hit rate 0.31% among 370,000; inhibition, % at 4.4 µM; in the data active = inhibition above about 13%
# UHRF1 MBD2 ctr = UHRF1 methylated DNA binding inhibitors, primary screen, counter-screen for MBD2 inhibitor project, biochemical, TR-FRET, human UHRF1, single concentration; UHRF1 binding to methylated oligo; AID 687016, 2013; hit rate 0.75% among 370,000; inhibition, % at 4.4 µM; E3 ubiquitin-protein ligase UHRF1 (Homo sapiens), Q96T88; in the data active = inhibition above about 21%;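 note: UHRF1 SRA domain binding a hemimethylated CpG hairpin DNA probe; 0% = median of test compound wells and 100% = reference inhibitor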
# LEDGF integ inh = blockers of LEDGF/p75-dependent integrase strand transfer – biochemical, TR-FRET, high throughput, primary screen; HIV-1 integrase (with human LEDGF/p75); TR-FRET IN-LEDGF/p75 DNA integration, Eu/Cy5; inhibition, % at 3.7 µM; hit rate 0.64% among 370,000; AID 743269, 2014;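 active = inhibition above the screen-wide mean plus 3 SD, cut at about 13% in these data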;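 note: signal is the Cy5 over europium emission ratio at 671 and 618 nm; 0% = plate median of compound wells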
# ATG4B inhibitor = ATG4B protease inhibitors, primary screen, biochemical, fluorescence, uHTS. Cysteine protease ATG4B (Homo sapiens), Q9Y4P1. AID 504462, 2011. inhibition, % at 8.33 µM. ATG4B cleavage of LC3-PLA2, NBD-HPC fluorescence, 1 h. hit rate 0.51% among 340,000; in the data active = inhibition above about 40%
# Target sequence (Q9Y4P1 whole entry, looked up): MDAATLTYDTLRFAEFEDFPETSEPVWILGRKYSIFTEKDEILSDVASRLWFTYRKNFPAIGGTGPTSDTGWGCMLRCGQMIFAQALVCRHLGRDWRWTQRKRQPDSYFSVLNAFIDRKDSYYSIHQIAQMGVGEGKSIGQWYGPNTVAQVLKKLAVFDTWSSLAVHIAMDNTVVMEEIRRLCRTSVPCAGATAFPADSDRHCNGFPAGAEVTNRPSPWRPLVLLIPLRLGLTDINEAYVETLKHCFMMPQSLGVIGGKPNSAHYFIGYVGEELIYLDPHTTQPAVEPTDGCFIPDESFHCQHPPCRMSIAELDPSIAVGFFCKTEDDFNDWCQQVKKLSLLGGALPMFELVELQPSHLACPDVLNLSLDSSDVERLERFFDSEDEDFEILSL
# CSN deneddyl inh = inhibitors of CSN-mediated cullin deneddylation, primary screen, biochemical, fluorescence polarization, uHTS. COP9 signalosome complex subunit 5 (Homo sapiens), Q92905. Purified CSN, SCF-Nedd8-OG deneddylation. inhibition, % at 12.5 µM. hit rate 0.38% among 360,000. AID 651999, 2013;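 active = pattern-corrected inhibition above about 35%, with an unprinted fluorescence ratio check between 0.5 and 1.5, limit read from the data, passing the limit was not always enough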;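 note: 0% = enzyme with substrate and 100% = substrate without enzyme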
#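 Material: purified human Csn5 enzyme expressed in HEK293T cells / Medium: Tris buffer pH 7.5, NaCl, DTT, Tween-20, trehalose, ovalbumin / Compound dosing: 12.5 µM single point / Schedule: 90 min incubation of compound, enzyme and substrate at room temperature / Signal: fluorescence polarization of the substrate / Control set: no-enzyme wells high, enzyme-with-substrate wells low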
# rCAG RNA binder = binders of r(CAG) RNA repeats, primary screen, biochemical, fluorescence; r(CAG) RNA repeat, TO-PRO-1 dye displacement fluorescence; hit rate 1.3% among 370,000; inhibition, % at 3 µM;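 active = inhibition above the plate cutoff, the mean of all test compounds on that plate plus 3 SD, cut at about 35% in these data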;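 note: 0% = DMSO alone and 100% = 100 µM mitoxantrone as full dye displacement; higher means more dye released from RNA so lower well fluorescence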
# rCAG bind conf = small molecules binding CAG repeat RNA – biochemical, fluorescence, confirmation. hit rate 70% among 4,300. r(CAG) RNA repeat, TO-PRO-1 dye displacement fluorescence. inhibition, % at 3 µM. AID 652065, 2013. shares compounds with rCAG RNA binder;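 active = inhibition above a per-plate cutoff, the mean inhibition of sample wells plus 3 SD, cut at about 35% in these data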;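 note: loss of TO-PRO-1 fluorescence as compound displaces dye from 1x1 AA loop RNA; 0% = DMSO only wells and 100% = 100 µM mitoxantrone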
# DNA CAG counter = displacement of TO-PRO-1 from CAG DNA duplex, counter-screen for rCAG RNA repeat binder project, biochemical, fluorescence, TO-PRO-1 dye, d(CAG) DNA oligo. d(CAG) DNA oligo TO-PRO-1 dye displacement. hit rate 94% among 4,300. inhibition, % at 3 µM. shares compounds with rCAG RNA binder;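 active = inhibition above its plate's cutoff, the mean test-well inhibition plus 3 SD, cut at about 4.8% in these data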;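 note: 0% = DNA dye mix with DMSO and 100% = 100 µM mitoxantrone; hits displace the dye from DNA and so lower well fluorescence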
# The depositor's hits bear a star; · = not tested or not shown. Hits are enriched below; roughly 3.1% of the tested compounds scored in any of these assays.
SMILES,MBD2 DNA inh,UHRF1 MBD2 ctr,LEDGF integ inh,ATG4B inhibitor,CSN deneddyl inh,rCAG RNA binder,rCAG bind conf,DNA CAG counter
Cc1ccc(NC(=O)c2ccccc2NS(=O)(=O)c2ccc(Cl)s2)cc1,0,1,0,20,-1,85*,72*,34*
CCOc1ccc(/C=C(\C(=O)O)c2ccc(S(=O)(=O)N3CCCCC3)s2)cc1OC,0,2,0,-2,3,38*,35*,10*
CCc1nnc(NS(=O)(=O)c2ccc(NC(=O)c3cc4ccccc4oc3=O)cc2)s1,0,-2,1,·,·,2,·,·
CC(=O)c1ccc(NC(=O)NC2CCCCN(Cc3ccc(Cl)cc3)C2=O)cc1 (stereo unspecified),0,-1,-2,·,·,5,·,·
Cc1ccc(Cc2nnc(SCC(=O)Nc3ccccc3Cl)[nH]c2=O)cc1,3,3,2,1,-5,16,·,·
COc1cc(C2c3c([nH]c(=O)[nH]c3=O)Nc3ccc4ccccc4c32)cc(OC)c1OC (stereo unspecified),2,3,4,0,66*,42*,30,10*
COc1ccc(C2C(C(=O)c3ccco3)=C(O)C(=O)N2c2nnc(C)s2)cc1 (stereo unspecified),0,-4,-3,-5,1,-8,·,·
Cc1ccc2[nH]c(C(=O)O)c(NC(=O)CN3CCN(c4cccc(C)c4C)CC3)c2c1,1,0,2,29,2,65*,69*,28*
NNC(=O)c1cccc(S(=O)(=O)Nc2cc(Cl)ccc2Cl)c1,-8,-4,3,0,-2,64*,13,3
Cc1ccc(C(=O)Nc2ccccc2C(=O)O)cc1S(=O)(=O)NCc1ccccc1,8,6,3,10,2,64*,50*,17*
Cc1nn(CCc2nn[nH]n2)c2nc(-c3ccccc3)cc(C(F)(F)F)c12,-2,-5,6,27,0,44*,25,3
CSc1ncccc1C(=O)OCc1ccc(C#N)cc1,0,1,-2,-6,4,-3,·,·
NNC(=S)Nc1cccc(-c2n[nH]c(=S)o2)c1,1,1,-5,-9,0,51*,18,6.8*
Cc1ccccc1NC(=O)OC1CCC12CCC(c1ccccc1)CC2 (stereo unspecified),2,-3,-2,·,·,2,·,·
CCOc1ccc(-n2c(=S)sc3c(=O)[nH]c(SCC(=O)NCc4ccco4)nc32)cc1,-2,-2,0,14,3,47*,41*,12*
N#CCCn1cc(/C=N/NC(N)=S)c(-c2ccc(Br)cc2)n1,-6,0,-2,-8,-2,1,·,·
COc1ccc(CNC(=S)OC2CCC23CCC(c2ccccc2)CC3)cc1 (stereo unspecified),-8,0,6,·,·,1,·,·
COC(=O)c1[nH]c2ccc(C)cc2c1NC(=O)CN1CCN(c2ccccc2)CC1,-4,-2,2,-16,4,-7,·,·
